Screening results as filed in PubChem BioAssay.
S1P3 antagonist – antagonists of human S1P3 receptor. inhibition, % at 4.98 µM. actives 0.27% (n = 170,000). CHO S1P3 NFAT-BLA reporter, FRET fluorescence, antagonist mode. Q99500. AID 485;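 active = inhibition above the plate cutoff, the mean inhibition of test wells on that plate plus 3 SD, cut at about 28% in these data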;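 note: cells challenged with S1P at its EC80 of 0.8 µM; blue over green emission ratio from cleaved BLA substrate after 4 h stimulation; 0% = S1P-stimulated wells and 100% = unstimulated DMSO-only wells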
Target sequence (Q99500 whole entry, looked up): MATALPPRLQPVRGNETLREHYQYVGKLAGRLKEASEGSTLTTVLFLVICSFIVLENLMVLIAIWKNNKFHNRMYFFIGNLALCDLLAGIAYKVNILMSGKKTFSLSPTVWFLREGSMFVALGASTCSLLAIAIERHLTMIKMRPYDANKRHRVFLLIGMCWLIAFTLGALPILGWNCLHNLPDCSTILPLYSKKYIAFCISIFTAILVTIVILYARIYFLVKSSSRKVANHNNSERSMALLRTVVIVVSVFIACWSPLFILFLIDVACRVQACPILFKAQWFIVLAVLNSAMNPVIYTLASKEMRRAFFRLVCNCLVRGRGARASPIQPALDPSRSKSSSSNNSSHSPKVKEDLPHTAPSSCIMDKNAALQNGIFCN
S1P4 ag – agonists of human S1P4 receptor; O95977; S1P4-expressing cell line, agonist reporter assay; activation, % at 4.98 µM; actives 0.35% (n = 220,000); AID 1509; in the data active = activation above about 11%;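 note: 0% = DMSO vehicle and 100% = reference agonist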
Biofilm kill mix – mixtures killing C. albicans biofilm | C. albicans biofilm persisters + clotrimazole, fluorescence viability; primary screen in compound mixtures of four per well | inhibition, % at 7.6 µM | actives 0.02% (n = 120,000) | AID 1242;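 active = inhibition above 30.3% in the primary screen of four-compound pools, then above 30% when the compound was retested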;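 note: compounds exposed to preformed 24 h biofilms for 48 h; 0% = untreated biofilm control and 100% = clotrimazole plus chlorhexidine kill blank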
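Probe or stimulus – Clotrimazole 50 µg/mL co-treatment · System – C. albicans biofilms · Schedule – 24 h biofilm formation, then 48 h compound exposure, 37 °C · Evaluation – percent inhibition of biofilm viability · Technique – 2-h Alamar Blue fluorescence, 535/590 nm excitation/emission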
MDM2 E3 inh – blocks human Mdm2 ubiquitin ligase activity; cell-based MDM2 ubiquitination luciferase reporter, 2 h; 0 = plate control, 100 = twice control, blank-subtracted; actives 0.11% (n = 210,000); signal enhancement, % at 5 µM; Q00987; AID 1230;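 active = signal enhancement of 30% or more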;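 note: luminescence tracks abundance of the self-degrading MDM2-luciferase fusion protein; higher signal means inhibition of MDM2 E3 ligase activity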
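System: stable MDM2–luciferase fusion reporter cells / Input: 2000 cells seeded into each well / Schedule: 4 h settle plus 2 h compound, 37 °C / Compound: single-point 5 µM / Buffer or medium: cells held in DMEM / Benchmarks: control and blank well means / Evaluation: percent signal gain over controls, blank-subtracted / Measured by: luciferase luminescence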
S1P4 antag – antagonists of human S1P4 receptor; O95977; S1P4-expressing cells, antagonist mode, reporter read-out; inhibition, % at 4.98 µM; actives 0.26% (n = 220,000); AID 1510; in the data active = inhibition above about 29%;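 note: 0% = wells stimulated with agonist and 100% = vehicle wells without agonist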
The depositor's hits bear a star. Only some compounds are listed: those with a hit (about 0.9% of all), similar ones and a draw of the others.

What do the screens show for `COC(=O)Nc1nnc(COc2ccccc2)s1`?
S1P3 antagonist: 19.0; S1P4 ag: 1.5; Biofilm kill mix: 31.6; MDM2 E3 inh: -5.2; S1P4 antag: 3.3

Results for O=C(NNC(=O)c1cc(O)c(O)c(O)c1)NC1CCCCC1 ?
S1P4 ag: -0.1; MDM2 E3 inh: -6.3; S1P4 antag: 14.9

Results for COc1cccc(OC)c1C(=O)NNC(=O)c1cccc(COc2ccc3c(c2)CCC3)c1 ?
S1P4 ag: 1.7; MDM2 E3 inh: 31.2*; S1P4 antag: -12.2

How did C/C(CCC12CC3CC(CC(C3)C1)C2)=N\NC(N)=S do in these assays?
S1P4 ag: -2.4; MDM2 E3 inh: -19.5; S1P4 antag: 15.6

What do the screens show for `COc1ccc(S(=O)(=O)N2CCN(c3c(C)cccc3C)CC2)cc1OC`?
S1P3 antagonist: -15.9; S1P4 ag: -2.5; MDM2 E3 inh: -9.7; S1P4 antag: -23.6

Results for CC/C(O)=C1\C(=O)CCCC1=NCCc1nc2ccccc2[nH]1 ?
S1P3 antagonist: -29.3; S1P4 ag: -3.8; Biofilm kill mix: -2.4; MDM2 E3 inh: 12.3; S1P4 antag: 8.4

What do the screens show for `COc1ccc(N2C(=S)N=C(Nc3ccccc3)C23CCCCC3)cc1`?
S1P3 antagonist: -11.4; S1P4 ag: 1.0; Biofilm kill mix: 12.3; MDM2 E3 inh: 30.1*; S1P4 antag: -9.3

What do the screens show for `COc1cccc(N2C(=O)C(CC(=O)Nc3ccc(F)cc3)N(C3CCCCC3)C2=O)c1` (centres undefined)?
S1P3 antagonist: 102.9*; S1P4 ag: -0.4; MDM2 E3 inh: -14.1; S1P4 antag: 12.9

What do the screens show for `CNc1nc(OCC(F)(F)F)nc(N2CCN(C34CC5CC(CC(C5)C3)C4)CC2)n1`?
S1P4 ag: 0.0; S1P4 antag: -15.4

What do the screens show for `O=C1CN(c2cc(Cl)cc(Cl)c2)C(=O)CN1/N=C/c1cccnc1`?
S1P3 antagonist: 2.3; S1P4 ag: 0.9; Biofilm kill mix: 14.9; MDM2 E3 inh: 77.0*; S1P4 antag: 6.1

Results for CCC1CCCCN1C(=O)Cn1nc([N+](=O)[O-])c(Cl)c1C (centres undefined) ?
S1P3 antagonist: -15.3; S1P4 ag: -2.0; Biofilm kill mix: 7.3; MDM2 E3 inh: -8.0; S1P4 antag: -5.2

Results for CN(C)CCCn1c(SCC(=O)N2c3ccccc3Sc3ccccc32)nc2ccccc2c1=O ?
S1P3 antagonist: -0.6; S1P4 ag: 0.4; Biofilm kill mix: 19.6; MDM2 E3 inh: -10.4; S1P4 antag: -3.5

How did COc1cccc(N2C(=O)C(CC(=O)Nc3ccccc3)N(C3CCCCC3)C2=O)c1 (centres undefined) do in these assays?
S1P4 ag: -0.1; MDM2 E3 inh: 0.8; S1P4 antag: -13.9

How did CCCc1cc(=O)[nH]c(Nc2ccc(OC)c(Cl)c2)n1 do in these assays?
S1P3 antagonist: 92.2*; S1P4 ag: -1.1; MDM2 E3 inh: -16.4; S1P4 antag: -33.5

Results for CN(CCOc1ccccc1)CC(=O)Nc1ccc(Cl)cc1[N+](=O)[O-] ?
S1P3 antagonist: -18.8; S1P4 ag: 0.5; Biofilm kill mix: 12.1; MDM2 E3 inh: -10.4; S1P4 antag: 0.8

What do the screens show for `COc1ccc(CN2CCN(C(C)C)C(CCO)C2)cc1Cn1cncn1` (centres undefined)?
S1P3 antagonist: 2.4; S1P4 ag: 0.0; Biofilm kill mix: 9.5; MDM2 E3 inh: -1.5; S1P4 antag: -2.5

How did COC(=O)CN1C(=O)N/C(=C/c2cc(OC)c(OC)cc2C)C1=O do in these assays?
S1P3 antagonist: -6.5; S1P4 ag: 5.0; Biofilm kill mix: 11.9; MDM2 E3 inh: 5.4; S1P4 antag: -2.8

How did O=[N+]([O-])c1cc(S(=O)(=O)N2CCCCCC2)ccc1Cl do in these assays?
S1P3 antagonist: -20.5; S1P4 ag: -5.0; Biofilm kill mix: 11.9; MDM2 E3 inh: -9.3; S1P4 antag: 85.9*

Results for COc1ccc(C2c3ccc(O)cc3Oc3ncn4nc(-c5cccnc5)nc4c32)cc1OC (centres undefined) ?
S1P3 antagonist: 5.6; S1P4 ag: 0.9; Biofilm kill mix: 8.4; MDM2 E3 inh: -16.1; S1P4 antag: -19.8

How did CCn1ncc(CNC(=O)c2cccc([N+](=O)[O-])c2)c1C do in these assays?
S1P3 antagonist: -4.3; S1P4 ag: -1.4; Biofilm kill mix: 12.7; MDM2 E3 inh: -15.9; S1P4 antag: -20.5

Results for Cc1ccc(S(=O)(=O)N2CCN(C(=O)CC(C)C)CC2)cc1 ?
S1P3 antagonist: 6.0; S1P4 ag: 0.1; Biofilm kill mix: 5.5; MDM2 E3 inh: 31.8*; S1P4 antag: -7.9
